The values below come from ChEMBL document CHEMBL3232910, “Synthesis and evaluation of several oleanolic acid glycoconjugates as protein tyrosine phosphatase 1B inhibitors” (Eur J Med Chem, 2014).

Test [1] deals with T1, Tyrosine-protein phosphatase non-receptor type 2 (Homo sapiens, UniProt P17706).
T1 sequence (P17706 whole entry): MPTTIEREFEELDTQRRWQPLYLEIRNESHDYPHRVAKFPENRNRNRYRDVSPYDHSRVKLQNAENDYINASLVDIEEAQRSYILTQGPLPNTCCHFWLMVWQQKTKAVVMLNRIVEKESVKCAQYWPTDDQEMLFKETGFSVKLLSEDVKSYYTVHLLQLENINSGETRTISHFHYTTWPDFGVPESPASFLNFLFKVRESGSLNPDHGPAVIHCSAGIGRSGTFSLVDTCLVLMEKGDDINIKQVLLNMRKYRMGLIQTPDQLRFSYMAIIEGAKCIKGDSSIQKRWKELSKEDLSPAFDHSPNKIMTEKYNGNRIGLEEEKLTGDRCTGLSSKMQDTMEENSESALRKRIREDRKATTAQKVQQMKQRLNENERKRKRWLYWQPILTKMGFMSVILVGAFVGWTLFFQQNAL
Put plainly: Inhibition of TCPTP (unknown origin) using p-nitrophenyl phosphate as substrate assessed as inhibition of release of p-nitrophenol preincubated for 10 mins measured before substrate addition after 30 mins by spectrophotometry. In a few lines:
(§1)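 Enzyme diluted in 25 mM HEPES, 50 mM NaCl, 2.5 mM EDTA, 0.1% BSA, pH 7.2. Inhibitor in DMSO was preincubated with enzyme in 50 mM HEPES, 2.5 mM EDTA, pH 7.0 at 37 C for 10 min. pNPP was then added, 30 min at 37 C, stopped with 2 M Na2CO3, A405 read.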

Test [2] concerns the target T2, Tyrosine-protein phosphatase non-receptor type 1 (Homo sapiens, UniProt P18031).
T2 sequence (P18031 whole entry): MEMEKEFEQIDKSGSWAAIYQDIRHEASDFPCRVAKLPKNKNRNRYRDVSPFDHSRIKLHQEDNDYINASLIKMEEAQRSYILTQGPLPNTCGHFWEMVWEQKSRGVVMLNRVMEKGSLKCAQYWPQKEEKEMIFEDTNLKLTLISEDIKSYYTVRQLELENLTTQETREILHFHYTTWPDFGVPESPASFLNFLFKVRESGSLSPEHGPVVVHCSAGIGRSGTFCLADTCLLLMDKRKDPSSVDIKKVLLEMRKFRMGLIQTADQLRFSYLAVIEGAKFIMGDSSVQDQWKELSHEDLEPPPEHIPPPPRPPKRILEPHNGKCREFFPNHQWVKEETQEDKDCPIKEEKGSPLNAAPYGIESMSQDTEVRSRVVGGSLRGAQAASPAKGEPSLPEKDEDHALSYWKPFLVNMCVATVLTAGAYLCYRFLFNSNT
Put plainly: Inhibition of recombinant PTP1B (unknown origin) using p-nitrophenyl phosphate as substrate assessed as inhibition of release of p-nitrophenol preincubated for 10 mins measured before substrate addition after 30 mins by spectrophotometry. In a few lines:
as §1

Test [3] is filed under the species Homo sapiens. Put plainly: Selectivity ratio of IC50 for TCPTP (unknown origin) to IC50 for recombinant PTP1B (unknown origin). In a few lines: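 Ratio of TCPTP IC50 to PTP1B IC50. Both come from the same pNPP hydrolysis assay: 10 min preincubation at 37 C in 50 mM HEPES, 2.5 mM EDTA, pH 7.0, 30 min reaction, Na2CO3 quench, A405. IC50 from 4-parameter logistic fits.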

In test [4] the target is T3, Tyrosine-protein phosphatase non-receptor type 1 (Homo sapiens) (UniProt P18031).
T3 sequence (whole entry): T2 sequence (P18031 whole entry)
Briefly: Inhibition of recombinant PTP1B (unknown origin) using p-nitrophenyl phosphate as substrate assessed as inhibition of release of p-nitrophenol preincubated for 10 mins measured before substrate addition at 10 ug/ml after 30 mins by spectrophotometry.

Structures are written as SMILES.

Consider `CC1(C)CC[C@]2(C(=O)O[C@@H]3O[C@H](CNC(=O)c4ccccc4C(=O)O)[C@@H](O)[C@H](O)[C@H]3O)CC[C@]3(C)C(=CC[C@@H]4[C@@]5(C)CC[C@H](O[C@@H]6O[C@H](CO)[C@@H](O[C@@H]7O[C@H](CO)[C@@H](O)[C@H](O)[C@H]7O)[C@H](O)[C@H]6O)C(C)(C)[C@@H]5CC[C@]43C)[C@@H]2C1`, for which the results for the IC50 in test [1] and in test [2] were 2.16 µM and 0.78 µM, respectively. The Ratio IC50 in test [3] amounted to 2.8. Moreover, in test [4], the inhibition was > 54.7%.
As to `CC1(C)CC[C@]2(C(=O)O[C@@H]3O[C@H](CNC(=O)c4ccccc4C(=O)O)[C@@H](O)[C@H](O)[C@H]3O)CC[C@]3(C)C(=CC[C@@H]4[C@@]5(C)CC[C@H](O[C@H]6O[C@H](CO)[C@@H](O)[C@H](O)[C@@H]6O)C(C)(C)[C@@H]5CC[C@]43C)[C@@H]2C1`, in test [2], the IC50 was 15.9 µM. Further, in test [4], the inhibition was > 54.7%.
On to `C[C@@H]1O[C@@H](O[C@H]2CC[C@]3(C)[C@H]4CC=C5[C@@H]6CC(C)(C)CC[C@]6(C(=O)O[C@@H]6O[C@H](CNC(=O)c7ccccc7C(=O)O)[C@@H](O)[C@H](O)[C@H]6O)CC[C@@]5(C)[C@]4(C)CC[C@H]3C2(C)C)[C@@H](O)[C@H](O)[C@@H]1O`, for which the IC50 in test [1] worked out at 8.73 µM; in test [2] it was 10.4 µM. Moreover, in test [3], the Ratio IC50 is 0.8. Further, in test [4], the inhibition was > 54.7%.
Turning to `CC1(C)CC[C@]2(C(=O)O[C@@H]3O[C@H](CNC(=O)c4ccccc4C(=O)O)[C@@H](O)[C@H](O)[C@H]3O)CC[C@]3(C)C(=CC[C@@H]4[C@@]5(C)CC[C@H](O[C@@H]6OC[C@H](O)[C@H](O)[C@H]6O)C(C)(C)[C@@H]5CC[C@]43C)[C@@H]2C1`, the results for the IC50 in test [1] and in test [2] were 12.4 µM and 5.67 µM, respectively. The Ratio IC50 in test [3] came out at 2.2. The inhibition in test [4] is > 54.7%.
The like results for `CC1(C)CC[C@]2(C(=O)O[C@@H]3O[C@H](CNC(=O)c4ccccc4C(=O)O)[C@@H](O)[C@H](O)[C@H]3O)CC[C@]3(C)C(=CC[C@@H]4[C@@]5(C)CC[C@H](O[C@@H]6O[C@H](CO)[C@@H](O[C@@H]7O[C@H](CO)[C@H](O)[C@H](O)[C@H]7O)[C@H](O)[C@H]6O)C(C)(C)[C@@H]5CC[C@]43C)[C@@H]2C1` were, in that order, 4.11 µM, 1.03 µM, 4 and > 54.7%.
The corresponding values for `CC1(C)CC[C@]2(C(=O)O[C@@H]3O[C@H](CNC(=O)c4ccccc4C(=O)O)[C@@H](O)[C@H](O)[C@H]3O)CC[C@]3(C)C(=CC[C@@H]4[C@@]5(C)CC[C@H](O)C(C)(C)[C@@H]5CC[C@]43C)[C@@H]2C1` are 24.4 µM, 20.4 µM, 1.2 and 54.7%.
The corresponding values for `CC1(C)CC[C@]2(C(=O)O[C@@H]3O[C@H](CNC(=O)c4ccccc4C(=O)O)[C@@H](O)[C@H](O)[C@H]3O)CC[C@]3(C)C(=CC[C@@H]4[C@@]5(C)CC[C@H](O[C@@H]6O[C@H](CO[C@@H]7O[C@H](CO)[C@@H](O)[C@H](O)[C@H]7O)[C@@H](O)[C@H](O)[C@H]6O)C(C)(C)[C@@H]5CC[C@]43C)[C@@H]2C1` are 2.98 µM, 3.12 µM, 1 and > 54.7%.
As to `C[C@@H]1O[C@@H](O[C@H]2CC[C@]3(C)[C@H]4CC=C5[C@@H]6CC(C)(C)CC[C@]6(C(=O)O[C@@H]6O[C@H](CNC(=O)c7ccccc7C(=O)O)[C@@H](O)[C@H](O)[C@H]6O)CC[C@@]5(C)[C@]4(C)CC[C@H]3C2(C)C)[C@H](O)[C@H](O)[C@H]1O`, the IC50 in test [2] is 26.5 µM. The inhibition in test [4] is > 54.7%.
On to `CC1(C)CC[C@]2(C(=O)O[C@@H]3O[C@H](CNC(=O)c4ccccc4C(=O)O)[C@@H](O)[C@H](O)[C@H]3O)CC[C@]3(C)C(=CC[C@@H]4[C@@]5(C)CC[C@H](O[C@@H]6O[C@H](CO)[C@H](O)[C@H](O)[C@H]6O)C(C)(C)[C@@H]5CC[C@]43C)[C@@H]2C1`, for which the IC50 is 14.6 µM in test [1] and 6.53 µM in test [2]. For the same compound, the Ratio IC50 in test [3] was 2.2. In test [4], the inhibition is > 54.7%.
Regarding `CC1(C)CC[C@]2(C(=O)O[C@@H]3O[C@H](CNC(=O)c4ccccc4C(=O)O)[C@@H](O)[C@H](O)[C@H]3O)CC[C@]3(C)C(=CC[C@@H]4[C@@]5(C)CC[C@H](O[C@@H]6OC[C@@H](O)[C@H](O)[C@H]6O)C(C)(C)[C@@H]5CC[C@]43C)[C@@H]2C1`, the IC50 in test [1] is 15.5 µM; in test [2], 16.6 µM. Further, in test [3], the Ratio IC50 worked out at 0.9. Further, the inhibition in test [4] was > 54.7%.
The corresponding values for `CC1(C)CC[C@]2(C(=O)O[C@@H]3O[C@H](CNC(=O)c4ccccc4C(=O)O)[C@@H](O)[C@H](O)[C@H]3O)CC[C@]3(C)C(=CC[C@@H]4[C@@]5(C)CC[C@H](O[C@@H]6O[C@H](CO)[C@@H](O)[C@H](O)[C@H]6O)C(C)(C)[C@@H]5CC[C@]43C)[C@@H]2C1` are 30.5 µM, 17.2 µM, 1.8 and > 54.7%.
